# Most compounds without a hit are left out; they make up all but 1.3% or so of the library.
# Diaph act CS = activates diaphorase or chemically reduces, flagging diaphorase assay artifacts | Diaphorase/resazurin coupled assay, resorufin fluorescence, 16 min; active compounds read high; 1 = vehicle wells, 0 = NADH-free wells | activation factor at 20 µM | hit rate 0.005% among 190,000 | AID 1229;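 active means diaphorase activity raised at least twofold by the compound at 20 µM; inactive means activation factor below 2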
#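 Material: purified diaphorase enzyme from Clostridium kluyveri; Also added: 0.114 mM NADH and 0.1 mM resazurin, final amounts; Doses: single compound dose of 20 µM, 1% DMSO final; Times: 16 min enzyme reaction, ambient temperature; Detection: resorufin fluorescence, excitation 544 nm, emission 590 nm; Measure: increased resorufin signal from activators or reducing compounds.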
# HKDC1 inhibitor = blocks human hexokinase HKDC1 activity. Q2TB90. recombinant HKDC1, G6PDH/diaphorase resazurin coupled fluorescence. inhibition, % at 20 µM. hit rate 0.16% among 340,000;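 active means inhibition above about 35% when tested at 20 µM, limit read from the data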;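 further: plate controls were DMSO wells with enzyme for no effect and DMSO wells lacking enzyme for full effect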
# Target sequence (Q2TB90 whole entry, looked up): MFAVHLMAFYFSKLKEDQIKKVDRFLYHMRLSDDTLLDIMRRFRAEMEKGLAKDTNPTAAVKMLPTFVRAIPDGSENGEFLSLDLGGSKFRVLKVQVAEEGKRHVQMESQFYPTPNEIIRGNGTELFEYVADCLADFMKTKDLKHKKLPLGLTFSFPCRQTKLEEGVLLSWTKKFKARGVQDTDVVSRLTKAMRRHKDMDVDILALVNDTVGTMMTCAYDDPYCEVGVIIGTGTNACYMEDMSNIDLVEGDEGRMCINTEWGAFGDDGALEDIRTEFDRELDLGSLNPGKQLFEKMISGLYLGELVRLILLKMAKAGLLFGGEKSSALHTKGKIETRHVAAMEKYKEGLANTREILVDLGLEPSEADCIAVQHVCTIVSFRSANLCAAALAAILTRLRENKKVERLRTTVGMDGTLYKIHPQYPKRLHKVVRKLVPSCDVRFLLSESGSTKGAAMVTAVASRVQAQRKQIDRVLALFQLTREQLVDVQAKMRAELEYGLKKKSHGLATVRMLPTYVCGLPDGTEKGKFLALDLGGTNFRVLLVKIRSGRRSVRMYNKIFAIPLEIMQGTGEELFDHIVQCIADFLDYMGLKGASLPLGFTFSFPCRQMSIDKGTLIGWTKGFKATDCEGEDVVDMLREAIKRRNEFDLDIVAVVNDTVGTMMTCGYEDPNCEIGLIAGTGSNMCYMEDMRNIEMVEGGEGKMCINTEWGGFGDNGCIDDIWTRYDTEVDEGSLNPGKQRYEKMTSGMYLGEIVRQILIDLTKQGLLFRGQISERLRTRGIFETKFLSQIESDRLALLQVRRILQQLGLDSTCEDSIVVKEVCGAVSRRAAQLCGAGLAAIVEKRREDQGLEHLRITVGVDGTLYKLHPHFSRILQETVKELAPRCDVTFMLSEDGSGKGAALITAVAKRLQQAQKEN
#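 Test system: recombinant HKDC1 (HK5) hexokinase enzyme, produced in-house; Amount: enzyme 5 µg/mL final; Buffer or medium: Tris pH 8.0 buffer with MgCl2, Tween-20, BSA, BME; Reagent: glucose and ATP substrates; Doses: 20 µM test compound, 1% DMSO; Incubation: 90 min reaction incubation at room temperature, dark; Detection: resorufin fluorescence at 613 nm.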
# Diaph inh CS = diaphorase inhibition or chemical oxidation counter-screen; diaphorase resazurin-to-resorufin fluorescence, NADH, 16 min; bacterial (C. kluyveri) enzyme, not human; inhibition, % at 20 µM; hit rate 0.69% among 190,000; AID 1217;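 active means primary screen inhibition at 20 µM above a set limit, cut at about 50% in these data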;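 further: plate controls were DMSO with full reaction for no effect and wells lacking NADH for full effect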
#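 Detection: fluorescence of resorufin formed from resazurin, Ex 544/Em 590 nm; test system: Clostridium kluyveri diaphorase enzyme; amount: 0.14 U/mL diaphorase, enzyme working solution; times: 16-min room-temperature incubation before reading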
# G6PDH CS = L. mesenteroides G6PDH inhibition counter-screen. inhibition, % at 5 µM. Purified L. mesenteroides G6PDH, diaphorase/resazurin coupled fluorescence, 45 min. hit rate 0.12% among 200,000; in the data active means inhibition above about 50%
# PfG6PD inh = PfG6PD (Plasmodium falciparum) enzyme inhibition; hit rate 0.78% among 350,000; inhibition, % at 20 µM; PfGluPho enzyme, NADPH resazurin-diaphorase fluorescence;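 active means inhibition reaching at least a set limit at 20 µM in the primary screen, cut at about 59% in these data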;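 further: 0% = DMSO wells with substrate and 100% = DMSO wells lacking glucose-6-phosphate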
# An asterisk follows results filed as active; / = no result given.
SMILES,Diaph act CS,HKDC1 inhibitor,Diaph inh CS,G6PDH CS,PfG6PD inh
CCn1c(=O)c(-[n+]2ccccc2)c(O)c2ccccc21,0.5,-5,53*,-14,38
O=[N+]([O-])c1ccccc1-c1ccc(C(=S)N2CCCC2)o1,0.5,4,53*,27,57
Cc1cc(CNC(=O)c2ccc3nc(Cc4ccccc4F)oc3c2)nn1C,/,1,/,/,-16
Oc1ccc(/C=N/N(Cc2ccccc2)c2ccccc2)c(O)c1O,0.1,19,87*,8,23
CC(=O)N1CCN(Cc2nc3ccc(Cl)cc3n2CCO)CC1,/,-1,/,/,-8
O=C(CCN1CCN(c2ccccc2)CC1)N/N=C/c1ccc(O)c(O)c1O,0.4,19,64*,33,48
Nc1c(C(=O)NCC2CCCO2)sc2nc3c(c(-c4ccco4)c12)CC/C3=C\c1ccco1 (centres undefined),0.1,35,89*,9,31
CCS(=O)(=O)C1=NN2C(=N)/C(=C\c3ccc(SCc4ccco4)o3)C(=O)N=C2S1,0.4,4,57*,3,11
CCCN1CCN(C(=O)Nc2ccc(OCC)cc2)CC1,0.8,-12,17,10,12
O=C1/C(=C/c2ccncc2)Cc2ccccc21,/,6,/,/,-1
CCN(C(=S)NC(=O)C1CC1)c1ccccc1,/,-2,/,/,8
Cc1cccc(C)c1NC(=O)N1CCC(n2c(=O)[nH]c3ccccc32)CC1,0.8,-6,18,2,1
Cc1cc([N+](=O)[O-])nn1CC(=O)NNC(=S)Nc1ccc([N+](=O)[O-])cc1,0.4,-16,62*,10,1
CN(Cc1nc(Cc2ccccc2F)no1)Cc1cccc2ncccc12,0.9,5,13,51*,3
CCC1CCc2sc(C(=O)OCC(=O)N(CCOC)c3c(N)n(Cc4ccccc4)c(=O)[nH]c3=O)cc2C1 (centres undefined),/,0,/,/,-8
Cn1c(Cn2c(=O)sc3ccccc32)nnc1SCC(=O)NCc1ccco1,0.9,-8,7,0,12
Cc1cccc(-c2n[nH]c(=S)n2/N=C/C=C/c2ccco2)c1,/,4,/,/,21
Cn1c(SCCC#N)nnc1-c1ccc(F)cc1,0.9,/,9,4,/
CCOC(=O)C1=C(O)/C(=C\c2ccc(CNS(=O)(=O)c3ccc(Br)cc3)o2)N=C1C,0.5,-11,52*,-4,24
O=C(O)c1ccc(-c2sc(Nc3ccccc3)n[n+]2-c2ccc(F)cc2)cc1,/,-5,/,/,12
CCOc1cc(/C=C2\N=C(SCC)SC2=O)cc([N+](=O)[O-])c1OC(C)=O,0.1,9,90*,8,-7
C=C(C)C1CC=C(C)/C(=N\NC(=S)Nc2ccc(C)cc2)C1 (centres undefined),0.3,-5,66*,5,-9
Nc1sc2c(c1C(=O)NC1CCS(=O)(=O)C1)CCCC2 (centres undefined),0.6,6,35,-11,62*
O=C(CSc1ccc(-c2ccccn2)nn1)c1ccc(F)cc1,0.4,-1,58*,-3,13
CC(C)CC(=O)NC(=S)Nc1sc2c(c1C(N)=O)CCC2,0.7,8,28,8,-11
SMILES,Diaph act CS,HKDC1 inhibitor,Diaph inh CS,G6PDH CS,PfG6PD inh
CN(C)c1c([N+](=O)[O-])cc(N2C(=O)C=CC2=O)cc1[N+](=O)[O-],/,0,/,/,103*
CC(C)(C)c1cc(C(=O)N/N=C/c2ccc(-c3ccccc3[N+](=O)[O-])o2)n[nH]1,/,19,/,/,12
O=C(N=C1SC2CS(=O)(=O)CC2N1c1ccccc1)C1CC1 (centres undefined),/,5,/,/,-14
CCCNC(=O)CSc1nnc(-c2ccc(F)cc2)o1,0.9,-15,7,-6,0
COc1cc(CN2CCN(Cc3ccc(SC)cc3)CC2)cc(OC)c1O,0.6,-4,40,58*,25
CCCCC[n+]1ccn(C2=C([O-])c3ccccc3C(=O)/C2=N\S(=O)(=O)c2ccccc2)c1,0.9,-2,6,55*,2
C[C@@H](C(=O)Nc1ccccc1N1CCOCC1)N1C(=O)C2CCCCC2C1=O (some centres undefined),/,-5,/,/,-10
O=C(O)c1ccccc1NS(=O)(=O)c1ccc(NNC(=S)Nc2ccc(OC(F)F)cc2)c([N+](=O)[O-])c1,0.3,-9,67*,7,-1
Cc1cccc(N=Cc2cc3c(cc2[N+](=O)[O-])OCO3)c1,0.4,20,61*,7,45
CN(CC(=O)Nc1cccc(C(F)(F)F)c1)Cc1ccccc1,/,-4,/,/,19
O=C(COc1cccnc1[N+](=O)[O-])N1CCN(C(=O)c2ccco2)CC1,0.4,5,59*,12,22
CC(=O)n1cc(CO)c2ccccc21,/,-7,/,/,15
COc1ccc(OC)c(-n2c(SCC(=O)NCC3CCCO3)nc3ccccc3c2=O)c1 (centres undefined),/,-3,/,/,-6
O=C(CC(=O)c1cc(Cl)ccc1O)c1ccccc1,0.9,-4,12,-21,-4
O=C1S/C(=C/c2ccc(N3CCOCC3)o2)C(=O)N1Cc1ccc(F)cc1,0.7,-1,28,7,44
O=C(O)c1ccn(CSc2cc(Cl)ccc2Cl)n1,/,-4,/,/,-13
CN(C)c1ccc(NC(=O)CN2CCC(C(=O)c3ccc(F)cc3)CC2)cc1,1,14,0,2,16
O=C1C(Nc2cccc(O)c2)=C(N2CCCCC2)C(=O)c2ccccc21,0.9,18,10,59*,53
Cc1nnc(SCc2cc(=O)[nH]c(=S)[nH]2)s1,0.4,-2,64*,10,-11
Cc1ccc(-n2c(O)c(C=Nc3ccccc3-c3n[nH]c(=S)[nH]c3=O)c3ccccc3c2=O)cc1C,0.2,20,76*,3,-22
CCn1c(SCC(=O)c2ccccc2)nnc1-c1ccoc1C,0.9,7,14,3,3
COc1cc(C(=O)Nc2sc3c(c2C(=O)O)CCC3)cc(OC)c1OC,/,3,/,/,7
FC(F)(F)c1ccccc1NC(=S)Nc1cccc2cnccc12,0.5,12,47,20,55
CCCCNC(=S)N(C)/N=C/c1ccc2c(c1)OCO2,0.9,-9,12,-18,16
CS(=O)(=O)c1ccc2nc(N)sc2c1,0.9,3,9,4,4
COc1ccc(CC(=O)NCC2CCCN(Cc3cccc(SC)c3)C2)cc1 (centres undefined),/,-2,/,/,-5
COc1ccc(S(=O)(=O)NCc2ccccn2)cc1NC(=O)c1ccc(C)cc1,/,-1,/,/,-13
NC(=O)c1ccccc1OCCOCCOCCOc1ccccc1C(N)=O,0.9,-9,10,9,-5
CN1C(=O)/C(=C\C=C2/CCCN2C)N(C)C1=S,0.5,0,52*,6,-19
